# Experiments:
# [1] = test system: Schizosaccharomyces pombe; assay: Antimicrobial activity against Schizosaccharomyces pombe after 24 to 48 hrs by serial dilution technique; assay type: functional
# Method in brief: (§1)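 MIC by twofold (1:1) serial dilution in 96-well plates. Medium was MYC (1.0% glucose, 1.0% phytone peptone, 50 mM HEPES, pH 7.0), used for yeasts and fungi.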
# Staphylococcus aureus = assay: Antimicrobial activity against methicillin-resistant Staphylococcus aureus after 24 to 48 hrs by serial dilution technique; assay type: functional
# Wickerhamomyces anomalus = assay: Antimicrobial activity against Pichia anamola after 24 to 48 hrs by serial dilution technique; assay type: functional; method in brief: as §1
# Rhodotorula glutinis = assay: Antimicrobial activity against Rhodotorula glutinis after 24 to 48 hrs by serial dilution technique; assay type: functional; method in brief: as §1
# Pseudomonas aeruginosa = assay: Antimicrobial activity against Pseudomonas aeruginosa after 24 to 48 hrs by serial dilution technique; assay type: functional
# L929 = assay: Cytotoxicity against mouse L929 cells after 5 days by MTT assay; assay type: functional, cell-based; conditions: L929, 120 h
# Micrococcus luteus = assay: Antimicrobial activity against Micrococcus luteus after 24 to 48 hrs by serial dilution technique; assay type: functional
# [2] = Antimicrobial activity against Nocardia flava after 24 to 48 hrs by serial dilution technique; assay type: functional
# HUVEC = assay: Cytotoxicity against human HUVEC cells after 5 days by MTT assay; assay type: cell-based; conditions: 120 h
# Escherichia coli = assay: Antimicrobial activity against Escherichia coli after 24 to 48 hrs by serial dilution technique; assay type: functional
# MCF7 = assay: Cytotoxicity against human MCF7 cells after 5 days by MTT assay; assay type: functional, cell-based; conditions: MCF7, 120 h
# Mucor hiemalis = assay: Antimicrobial activity against Mucor hiemalis after 24 to 48 hrs by serial dilution technique; assay type: functional; method in brief: as §1
# Candida albicans = assay: Antimicrobial activity against Candida albicans after 24 to 48 hrs by serial dilution technique; assay type: functional; method in brief: as §1
# [3] = test system: Chromobacterium violaceum; assay: Antimicrobial activity against Chromobacterium violaceum after 24 to 48 hrs by serial dilution technique; assay type: functional
# [4] = Cytotoxicity against human KB-3-1 cells after 5 days by MTT assay; assay type: functional, cell-based; conditions: KB 3-1, 120 h
compound,measurement,setting,value
CSC1=CC(=O)C(N)=C(Cl)C1=O [HYALADIONE],MIC,[1],> 33.3 µg/mL
same,MIC,Staphylococcus aureus,0.83 µg/mL
same,MIC,Wickerhamomyces anomalus; Hansenula anomala,33.3 µg/mL
same,MIC,Rhodotorula glutinis,1.7 µg/mL
same,MIC,Pseudomonas aeruginosa,8.5 µg/mL
same,IC50,L929,1.47 µM
same,MIC,Micrococcus luteus,3.3 µg/mL
same,MIC,[2],3.3 µg/mL
same,IC50,HUVEC,2.21 µM
same,MIC,Escherichia coli,33.3 µg/mL
same,IC50,MCF7,1.23 µM
same,MIC,Mucor hiemalis,16.5 µg/mL
same,MIC,Candida albicans,> 33.3 µg/mL
same,MIC,[3],2.1 µg/mL
same,IC50,[4],3.93 µM
CN(C)[C@@H]1C(O)=C(C(N)=O)C(=O)[C@@]2(O)C(O)=C3C(=O)c4c(O)cccc4[C@@](C)(O)[C@H]3[C@H](O)[C@@H]12.Cl [OXYTETRACYCLINE HYDROCHLORIDE],MIC,Staphylococcus aureus,0.104 µg/mL
same,MIC,Micrococcus luteus,0.104 µg/mL
same,MIC,[2],1.67 µg/mL
same,MIC,Escherichia coli,0.83 µg/mL
same,MIC,[3],0.21 µg/mL
NYSTATIN,MIC,[1],1.67 µg/mL
same,MIC,Wickerhamomyces anomalus,1.67 µg/mL
same,MIC,Rhodotorula glutinis,0.42 µg/mL
same,MIC,Mucor hiemalis,1.67 µg/mL
same,MIC,Candida albicans,1.67 µg/mL

# Reference: ChEMBL document CHEMBL2040741, “Hyaladione, an S-methyl cyclohexadiene-dione from Hyalangium minutum” (J Nat Prod, 2012)
